Assay results as given in ChEMBL document CHEMBL1151330, “Facile total synthesis and antimicrobial activity of the marine fatty acids (Z)-2-methoxy-5-hexadecenoic acid and (Z)-2-methoxy-6-hexadecenoic acid” (1998).

Legend:
Assay type in all cases: functional
Staphylococcus aureus = experiment: Antibacterial activity against Staphylococcus aureus ATCC 25923 after overnight incubation
Summary of the method: (§1)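 Broth microdilution per NCCLS: 200 µL of the α-methoxylated fatty acid in Mueller-Hinton broth, inoculated with 10⁵ CFU, incubated overnight at 37 °C. MIC taken as the highest dilution inhibiting growth, compared with an uninoculated chemical-control well. At least three separate experiments, each in duplicate.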

Escherichia coli = experiment: Antibacterial activity against Escherichia coli ATCC 25922 after overnight incubation; summary of the method: as §1
Enterococcus faecalis = experiment: Antibacterial activity against Streptococcus faecalis group D ATCC 29212 after overnight incubation; summary of the method: as §1
Pseudomonas aeruginosa = experiment: Antibacterial activity against Pseudomonas aeruginosa ATCC 27853 after overnight incubation; summary of the method: as §1

Row | Structure (SMILES) | MIC (Staphylococcus aureus) | MIC (Escherichia coli) [µg/mL] | MIC (Enterococcus faecalis) | MIC (Pseudomonas aeruginosa) [µg/mL]
1 | CCCCCCCCC/C=C\CCCC(OC)C(=O)O (configuration not stated) | 350 µM | > 200 | 350 µM | > 200
2 | CCCCCCCCCCCCCCC(OC)C(=O)O (configuration not stated) | > 100 µg/mL | > 100 | > 100 µg/mL | > 100
3 | CCCCCCCCCC/C=C\CC[C@H](OC)C(=O)O | 350 µM | > 200 | 350 µM | > 200
